# Data reported in PubChem BioAssay.
# Values without a mark were called inactive. Inconclusive results are not listed. Active and inactive are the calls of the source.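 How the source made its calls, unless noted: active means RAM network inhibition above 8.4% in each of two replicates, 3 SD over the compound average; inconclusive means above 8.4% inhibition in only one replicate; inactive means 8.4% inhibition or less in each replicate.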
# Assays:
# [1] = S. cerevisiae growth inhibition in permissive medium (OD615), pilot counter-assay for S. cerevisiae lifespan shortening project, permissive growth control (AID 705;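 active means growth inhibition above 25% in both replicates, a cutoff set 3 SD above the mean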); settings: OD615, 24 h, at 10 µM, stronger effect = higher value
# In short: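 assay system = Saccharomyces cerevisiae strain carrying genetically modified DeaD replicative-lifespan system | medium = SC raffinose/galactose permissive medium | dosing = 10 µM single dose, 0.25% DMSO | schedule = 24 h compound exposure at 30 °C after 4 h pre-growth | measured by = OD at 615 nm | read-out basis = growth inhibition from lowered OD615 after 24 h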
# [2] = S. cerevisiae growth inhibition in restrictive medium, OD615, pilot screen, restrictive growth control, yeast lifespan reduction project (AID 706;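 active means growth inhibition above a set limit, 3 SD over mean compound inhibition, in both replicates, cut at about 43% in these data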;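 further: modified DeaD lifespan yeast strain shifted to restrictive glucose medium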); settings: OD615, 48 h, at 10 µM, stronger effect = higher value
# In short: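 Buffer or medium: CSMM-D glucose medium. Material: genetically modified Saccharomyces cerevisiae, DeaD replicative lifespan assay strain. Times: 48 h compound exposure at 30 °C. Measured by: optical density at 615 nm.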
# [3] = doxorubicin toxicity protection in MRP-1 cells – H69AR cells, CellTiter-Glo, duplicate, MRP-1 activator project, pilot screen (AID 807;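 active means viability increase at or above a cutoff of the median across tested compounds plus 3 SD, cut at about 8.5% in these data, passing the limit was not always enough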;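 further: compound pretreatment 18-22 h then 72 h combined with doxorubicin; 0% = doxorubicin alone and 100% = vehicle without doxorubicin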); settings: H69AR viability with doxorubicin, CellTiter-Glo luminescence; at 10 µM; stronger effect = higher value
# [4] = viability of HCT116 without oncogenic beta-catenin – human colon tumor cells, pilot screen (AID 823;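 active means cell viability at or below a set limit in both duplicate runs, the limit being the all-compound median minus 4 SD, cut at about 23% in these data, passing the limit was not always enough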;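 further: 0% = wells killed by 20 µM Hyamine and 100% = untreated DMSO cell wells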); settings: HCT116 beta-catenin knockout viability, CellTiter-Glo, 60 h; at 10 µM; stronger effect = lower value
# [5] = viability of PTEN-null HCT116 cells – cell-based, HCT116 clonal line, CellTiter-Glo, pilot screen (AID 824;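 active means viability at or below 27.92% in each of two runs, the all-compound median minus 4 SD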;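 further: 0% = 20 µM Hyamine control and 100% = vehicle cell control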); settings: HCT116 PTEN-deleted viability, 60 h, at 10 µM, stronger effect = lower value
# [6] = RAM pathway blockade in budding yeast – dse1pr::URA3 reporter, 5-FOA selection, pilot screen (AID 869;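 active means inhibition over a set limit, the all-compound mean plus 3 SD, in both replicate runs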;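 further: 0% = DMSO wells with no growth and 100% = 10 µM 1-NA-PP1 with full growth; RAM network block rescues cells from 5-FOA so hits raise OD615 growth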); settings: S. cerevisiae dse1pr::URA3 5-FOA growth, OD615, 2 d; at 10 µM; stronger effect = higher value; strain carries analog-sensitive mutant Cbk1 kinase
# [7] = RAM signaling pathway blockade in yeast – S. cerevisiae, Pdr1DBD-CYC8 efflux-inhibited sensitized strain, primary screen (AID 1298);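 further: 0% = DMSO untreated cells without growth and 100% = 10 µM 1-NA-PP1 full growth; higher means more yeast growth rescued from 5-FOA killing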; settings: S. cerevisiae cbk1-as DSE1-URA3 strain, 5-FOA growth OD615, 2 d; at 50 µM; stronger effect = higher value
SMILES,growth inhibition [1] [%],growth inhibition [2] [%],viability increase [3] [%],viability [4],viability [5],inhibition [6] [%],RAM network inhibition [7] [%]
CCOC(=O)c1cnc2nc[nH]n2c1=O,1.53,11.7,2.64,104%,103%,0.33,-0.24
O=C(CSc1nc2ncccc2[nH]1)NCc1ccccc1,0.36,13.3,-0.06,101%,86.9%,3.13,3.93
CCCC(=N)C1=C(O)CC(CC(C)SCC)CC1=O (stereo not given),-5.42,5.29,-1.06,97.5%,103%,0.49,-1.1
CCC(=O)N=c1sc2c(C)cc(C)cc2n1CC(=O)OC,-9.96,-16.1,-0.83,92.4%,88.7%,1.55,2.76
COc1ccccc1CNC(=O)c1nnc(Cc2ccc(Cl)cc2)o1,-9.86,15.4,2.29,103%,99.8%,1.81,1.15
Cn1cccc1Cc1nnc(SCC(=O)NC2CCCCC2)n1-c1ccc(F)cc1,1.67,-4.1,-1.86,95.4%,96.7%,1.08,4.28
CC1CCN(c2nc(-c3ccco3)c3c(c2C#N)CC(C)(C)OC3)CC1,-15,-3.74,-6.85,90.8%,89.6%,0.175,0.92
COc1ccc(C2C(C(=O)c3cccs3)=C(O)C(=O)N2c2nnc(C)s2)cc1OC (stereo not given),-6.25,9.11,1.59,102%,101%,1.33,2.05
Cc1csc2nc(CNC(=O)CCC(=O)O)cn12,-8.41,-2.59,-0.98,101%,99.5%,1.4,2.71
CCOCCn1c(SCc2cccc(C)c2)nc2c1c(=O)[nH]c(=O)n2C,-7.34,10,-5.79,98%,87.4%,0.905,2.37
C=CC(C)Sc1nc2c(c(=O)n(C)c(=O)n2C)n1Cc1ccccc1Cl (stereo not given),-3.12,-2.02,-3.37,100%,99.3%,0.785,5.22
O=C(O)CCCCCN1C(=O)C(=O)/C(=C(/O)c2ccccc2)C1c1ccccc1 (stereo not given),-21.2,-18.6,0.21,100%,103%,3.47,2.1
CCN1CCCC1CNC(=O)C1c2ccccc2C(=O)N(CCOC)C1c1ccc(F)cc1 (stereo not given),-3.19,-18.9,-1.76,95.6%,98.1%,1.17,7.82
COC(=O)c1nc(NC(=O)C(C)(C)C)n[nH]1,-9.88,-18.8,-3.77,92.7%,89.8%,2.06,0.47
Cc1cc(C(=O)N2CCN(S(C)(=O)=O)CC2)sc1-c1ccccc1,-7.32,3.48,-2.61,94.9%,94%,3.19,6.22
CCCCN(C)Cc1c(C)[nH]c2ccc(OCC)cc2c1=O,-11.7,-20,-0.94,93.6%,97.9%,1.4,4.04
O=c1[nH]c(NC2CCCCC2)nnc1Cc1ccccc1,-10,-5.11,0.04,102%,97.6%,2.53,1.52
Cc1ccc(CNC(=O)CCS(=O)(=O)c2cccc3nsnc23)cc1,-2.81,-1.48,-1.57,103%,104%,1.64,6.91

SMILES,growth inhibition [1] [%],growth inhibition [2] [%],viability increase [3] [%],viability [4],viability [5],inhibition [6] [%],RAM network inhibition [7] [%]
CCOc1ccc(OCC)c(NS(=O)(=O)c2cccc3nsnc23)c1,-13.8,-21.1,-2.5,88.8%,98%,2.63,3.41
C=CCSC1=NC(N)=C(C#N)C2(CCCCC2)C1C(N)=O (stereo not given),-4.98,2.22,-1.39,92.5%,96.6%,0.77,2.04
COc1ccc(-c2nnc3ccc(SCC(=O)N4CCCCCC4)nn23)cc1OC,1.58,-3.42,-4.16,103%,109%,0.615,0.05
Cc1[nH]n2c(=O)c3c(nc2c1-c1ccc(Cl)cc1)CCC3,-14.1,-8.77,-2.32,22.5% (active),26.8% (active),1.88,6.65
Cc1ccc(NC(=O)CSc2nnc(-c3ccncc3)n2N)cc1C,-4.62,-3.02,-2.83,97.8%,98.3%,1.71,2.23
Cn1c(Cn2c(=O)sc3ccccc32)nnc1SCC(=O)Nc1cccc(Cl)c1,-3.44,-16.1,-0.83,99.6%,98.8%,2.58,2.23
CCOC(=O)c1ccc(NC(=O)NCCN2CCCCC2)cc1,-0.03,-4.93,-0.32,105%,100%,1.49,3.62
COC(=O)c1c(C)nc(C)c2c(=O)oc3ccccc3c12,3.52,15.3,0.64,102%,104%,2.04,1.99
O=C(O)C1C2C=CC(C2)C1C(=O)NCc1ccc2c(c1)OCO2 (stereo not given),-3.23,-1.14,-1.9,94.6%,90.6%,2.08,2.65
O=C(Cn1nnc(-c2ccccc2F)n1)NCCc1ccccc1,-13.3,-7.54,-0.89,97.4%,94%,1.33,0.36
COc1cc(NC(=O)C2CCC(CNc3c(N4CCCCC4)c(=O)c3=O)CC2)cc(OC)c1 (stereo not given),0.52,-2.35,-0.71,95.2%,95.9%,1.79,5.55
COc1ccc(NC(=O)C2CCN(S(=O)(=O)c3ccc(OC)c(OC)c3)CC2)c(OC)c1,-1.19,4.12,-0.83,94.7%,88.6%,1,1.41
O=C1CC(C(=O)N2CCN(c3ccc(F)cc3)CC2)CN1CCc1ccccc1 (stereo not given),-1.65,5.89,-2.3,99.2%,92.6%,-0.23,1.03
COc1ccc(C(c2sc3ncnn3c2O)N2CCN(c3ccccc3F)CC2)cc1OC (stereo not given),0.27,11.7,1.69,103%,92%,1.3,1.06
CC(=O)NC(CCS(C)(=O)=O)C(=O)Nc1ccc(Oc2ccccc2)cc1 (stereo not given),-7.71,-16.7,-0.67,101%,93.5%,1.69,5.21
COc1cc2[nH]c(=O)n(CCCCCC(=O)NCCCN3CCC(C)CC3)c(=O)c2cc1OC,-13.8,-6.3,-0.8,93.8%,101%,1.68,2.66
COc1ccc(-n2nc3cc(C)c(NC(=O)CC(C)C)cc3n2)cc1,-7.39,-3.86,-0.97,94%,92.2%,0.405,3.76
